Results published in ChEMBL document CHEMBL5678810.
Active and inactive are the calls of the source. The calls are words filed in the database; no cut-off is given here.

Key:
[1] = target: Activin receptor type-1B (Homo sapiens) (UniProt P36896); experiment: Inhibition of T7 bacteriophage fused human ACVR1B at 10 uM by KINOMEscan analysis relative to control
[2] = target: Mitogen-activated protein kinase kinase kinase 5 (Homo sapiens) (UniProt Q99683); experiment: Inhibition of T7 bacteriophage fused human ASK1 at 10 uM by KINOMEscan analysis relative to control
[3] = target: Serine/threonine-protein kinase BRSK2 (Homo sapiens) (UniProt Q8IWQ3); experiment: Inhibition of T7 bacteriophage fused human BRSK2 at 10 uM by KINOMEscan analysis relative to control
Sequence of Serine/threonine-protein kinase BRSK2 (Homo sapiens) (Q8IWQ3 whole entry, the tested form may be a part): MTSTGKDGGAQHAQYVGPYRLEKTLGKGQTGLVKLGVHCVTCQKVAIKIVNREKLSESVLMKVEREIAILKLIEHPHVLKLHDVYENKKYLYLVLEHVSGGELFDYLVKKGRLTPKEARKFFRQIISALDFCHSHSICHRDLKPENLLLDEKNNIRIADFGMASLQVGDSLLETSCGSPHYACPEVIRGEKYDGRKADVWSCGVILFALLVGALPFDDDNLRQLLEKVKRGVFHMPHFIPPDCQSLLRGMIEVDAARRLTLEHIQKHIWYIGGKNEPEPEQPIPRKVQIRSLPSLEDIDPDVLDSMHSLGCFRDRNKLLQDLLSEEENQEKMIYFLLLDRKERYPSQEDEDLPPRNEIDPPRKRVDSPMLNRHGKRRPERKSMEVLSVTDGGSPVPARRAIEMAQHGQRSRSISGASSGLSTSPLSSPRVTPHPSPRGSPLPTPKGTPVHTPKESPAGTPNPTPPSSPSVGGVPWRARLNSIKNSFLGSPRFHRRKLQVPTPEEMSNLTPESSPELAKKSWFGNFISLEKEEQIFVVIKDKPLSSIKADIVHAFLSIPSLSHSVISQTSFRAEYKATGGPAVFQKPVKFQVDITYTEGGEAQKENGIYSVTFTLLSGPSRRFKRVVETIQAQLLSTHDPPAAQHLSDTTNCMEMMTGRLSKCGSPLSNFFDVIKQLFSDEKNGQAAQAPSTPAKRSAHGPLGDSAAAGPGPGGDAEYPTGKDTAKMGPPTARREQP

[4] = target: Calcium/calmodulin-dependent protein kinase type IV (Homo sapiens) (UniProt Q16566); experiment: Inhibition of T7 bacteriophage fused human CAMK4 at 10 uM by KINOMEscan analysis relative to control
[5] = target: CDK4/Cyclin D3 (Homo sapiens) (UniProt P11802+P30281); experiment: Inhibition of T7 bacteriophage fused human CDK4-cyclinD3 at 10 uM by KINOMEscan analysis relative to control; type: protein-complex assay
[6] = target: Cyclin-dependent kinase-like 2 (Homo sapiens) (UniProt Q92772); experiment: Inhibition of T7 bacteriophage fused human CDKL2 at 10 uM by KINOMEscan analysis relative to control
[7] = target: Cyclin-dependent kinase-like 5 (Homo sapiens) (UniProt O76039); experiment: Inhibition of T7 bacteriophage fused human CDKL5 at 10 uM by KINOMEscan analysis relative to control
Sequence of Cyclin-dependent kinase-like 5 (Homo sapiens) (O76039 whole entry, the tested form may be a part): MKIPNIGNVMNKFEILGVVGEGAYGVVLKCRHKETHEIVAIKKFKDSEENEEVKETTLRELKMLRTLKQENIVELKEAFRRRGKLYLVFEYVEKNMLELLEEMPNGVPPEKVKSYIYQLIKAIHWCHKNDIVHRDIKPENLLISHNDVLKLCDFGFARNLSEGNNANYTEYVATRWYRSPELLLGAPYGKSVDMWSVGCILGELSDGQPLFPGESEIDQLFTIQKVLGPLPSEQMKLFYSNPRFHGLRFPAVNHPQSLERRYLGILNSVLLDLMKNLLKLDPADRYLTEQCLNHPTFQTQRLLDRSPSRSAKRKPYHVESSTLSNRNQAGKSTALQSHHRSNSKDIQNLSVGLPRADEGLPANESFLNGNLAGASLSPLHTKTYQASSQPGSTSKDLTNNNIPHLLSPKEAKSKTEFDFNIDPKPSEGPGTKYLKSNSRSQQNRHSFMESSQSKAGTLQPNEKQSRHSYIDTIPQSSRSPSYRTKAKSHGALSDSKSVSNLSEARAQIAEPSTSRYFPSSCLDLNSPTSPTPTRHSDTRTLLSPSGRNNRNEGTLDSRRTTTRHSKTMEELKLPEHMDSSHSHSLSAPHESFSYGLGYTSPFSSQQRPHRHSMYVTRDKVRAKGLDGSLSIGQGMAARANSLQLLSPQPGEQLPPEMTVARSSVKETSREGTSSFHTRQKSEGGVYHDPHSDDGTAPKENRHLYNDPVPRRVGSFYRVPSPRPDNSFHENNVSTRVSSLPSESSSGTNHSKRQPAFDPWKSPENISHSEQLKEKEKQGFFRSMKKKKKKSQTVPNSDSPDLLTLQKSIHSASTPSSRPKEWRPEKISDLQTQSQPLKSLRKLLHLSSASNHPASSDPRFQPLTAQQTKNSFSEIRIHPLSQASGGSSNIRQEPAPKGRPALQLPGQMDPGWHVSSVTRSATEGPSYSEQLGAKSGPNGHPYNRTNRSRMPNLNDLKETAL

[8] = target: Receptor tyrosine-protein kinase erbB-2 (Homo sapiens) (UniProt P04626); experiment: Inhibition of T7 bacteriophage fused human ERBB2 at 10 uM by KINOMEscan analysis relative to control
[9] = target: Receptor-type tyrosine-protein kinase FLT3 (Homo sapiens) (UniProt P36888); experiment: Inhibition of T7 bacteriophage fused human FLT3 at 10 uM by KINOMEscan analysis relative to control
[10] = target: Glycogen synthase kinase-3 alpha (Homo sapiens) (UniProt P49840); experiment: Inhibition of T7 bacteriophage fused human GSK3A at 10 uM by KINOMEscan analysis relative to control
[11] = tested on: Mast/stem cell growth factor receptor Kit (Homo sapiens), P10721 [V559D]; experiment: Inhibition of T7 bacteriophage fused human KIT V559D mutant at 10 uM by KINOMEscan analysis relative to control
Sequence of Mast/stem cell growth factor receptor Kit (Homo sapiens), P10721 [V559D] (P10721 whole entry V559D, the tested form may be a part): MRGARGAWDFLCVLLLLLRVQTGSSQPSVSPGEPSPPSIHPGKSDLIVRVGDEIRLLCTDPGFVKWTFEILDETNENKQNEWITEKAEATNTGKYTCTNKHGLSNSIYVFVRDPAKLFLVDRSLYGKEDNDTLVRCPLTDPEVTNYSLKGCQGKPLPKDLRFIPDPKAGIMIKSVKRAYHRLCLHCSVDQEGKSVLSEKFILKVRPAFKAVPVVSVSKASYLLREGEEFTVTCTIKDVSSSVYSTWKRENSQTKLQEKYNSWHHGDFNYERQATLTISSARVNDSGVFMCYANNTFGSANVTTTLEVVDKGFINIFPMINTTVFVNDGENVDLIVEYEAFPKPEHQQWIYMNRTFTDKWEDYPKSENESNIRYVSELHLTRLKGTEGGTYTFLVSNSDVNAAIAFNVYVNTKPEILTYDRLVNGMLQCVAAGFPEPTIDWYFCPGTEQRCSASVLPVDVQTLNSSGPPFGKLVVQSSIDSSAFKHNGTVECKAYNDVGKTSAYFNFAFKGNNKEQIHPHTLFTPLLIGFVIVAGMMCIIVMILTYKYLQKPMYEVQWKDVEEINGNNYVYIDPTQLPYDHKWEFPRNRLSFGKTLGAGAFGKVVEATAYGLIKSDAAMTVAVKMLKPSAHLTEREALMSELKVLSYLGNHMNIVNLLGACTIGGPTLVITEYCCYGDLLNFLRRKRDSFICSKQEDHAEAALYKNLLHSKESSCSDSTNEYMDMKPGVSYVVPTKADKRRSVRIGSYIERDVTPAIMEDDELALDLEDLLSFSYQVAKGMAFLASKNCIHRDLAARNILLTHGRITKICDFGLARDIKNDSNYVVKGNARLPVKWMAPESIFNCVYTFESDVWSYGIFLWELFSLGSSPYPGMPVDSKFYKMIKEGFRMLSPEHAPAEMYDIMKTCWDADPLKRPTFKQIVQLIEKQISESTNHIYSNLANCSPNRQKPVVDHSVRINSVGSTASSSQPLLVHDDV

[12] = target: Mitogen-activated protein kinase kinase kinase 3 (Homo sapiens) (UniProt Q99759); experiment: Inhibition of T7 bacteriophage fused human MAP3K3 at 10 uM by KINOMEscan analysis relative to control
[13] = target: Serine/threonine-protein kinase MARK2 (Homo sapiens) (UniProt Q7KZI7); experiment: Inhibition of T7 bacteriophage fused human MARK2 at 10 uM by KINOMEscan analysis relative to control
[14] = target: Dual specificity mitogen-activated protein kinase kinase 4 (Homo sapiens) (UniProt P45985); experiment: Inhibition of T7 bacteriophage fused human MEK4 at 10 uM by KINOMEscan analysis relative to control
[15] = tested on: Phosphatidylinositol 4,5-bisphosphate 3-kinase catalytic subunit alpha isoform (Homo sapiens), P42336 [E545K]; experiment: Inhibition of T7 bacteriophage fused human PIK3CA E545K mutant at 10 uM by KINOMEscan analysis relative to control
[16] = target: Serine/threonine-protein kinase pim-1 (Homo sapiens) (UniProt P11309); experiment: Inhibition of T7 bacteriophage fused human PIM1 at 10 uM by KINOMEscan analysis relative to control
[17] = target: Membrane-associated tyrosine- and threonine-specific cdc2-inhibitory kinase (Homo sapiens) (UniProt Q99640); experiment: Inhibition of T7 bacteriophage fused human PKMYT1 at 10 uM by KINOMEscan analysis relative to control
Sequence of Membrane-associated tyrosine- and threonine-specific cdc2-inhibitory kinase (Homo sapiens) (Q99640 whole entry, the tested form may be a part): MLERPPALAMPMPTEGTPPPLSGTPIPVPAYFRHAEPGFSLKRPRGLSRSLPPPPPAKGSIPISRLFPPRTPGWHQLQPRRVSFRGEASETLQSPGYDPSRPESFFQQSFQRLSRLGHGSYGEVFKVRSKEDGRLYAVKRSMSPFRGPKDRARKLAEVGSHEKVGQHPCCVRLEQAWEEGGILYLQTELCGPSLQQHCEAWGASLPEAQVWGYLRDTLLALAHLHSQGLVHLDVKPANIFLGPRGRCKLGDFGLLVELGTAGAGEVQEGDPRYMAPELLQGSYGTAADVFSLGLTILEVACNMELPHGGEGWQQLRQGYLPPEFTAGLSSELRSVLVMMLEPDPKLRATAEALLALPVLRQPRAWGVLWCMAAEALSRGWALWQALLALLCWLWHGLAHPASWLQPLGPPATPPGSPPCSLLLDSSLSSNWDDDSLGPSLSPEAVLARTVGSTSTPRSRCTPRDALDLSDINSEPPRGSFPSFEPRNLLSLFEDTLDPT

[18] = target: Protein kinase C theta type (Homo sapiens) (UniProt Q04759); experiment: Inhibition of T7 bacteriophage fused human PRKCQ at 10 uM by KINOMEscan analysis relative to control
[19] = target: Uncharacterized serine/threonine-protein kinase SBK3 (Homo sapiens) (UniProt P0C264); experiment: Inhibition of T7 bacteriophage fused human SgK110 at 10 uM by KINOMEscan analysis relative to control
Sequence of Uncharacterized serine/threonine-protein kinase SBK3 (Homo sapiens) (P0C264 whole entry, the tested form may be a part): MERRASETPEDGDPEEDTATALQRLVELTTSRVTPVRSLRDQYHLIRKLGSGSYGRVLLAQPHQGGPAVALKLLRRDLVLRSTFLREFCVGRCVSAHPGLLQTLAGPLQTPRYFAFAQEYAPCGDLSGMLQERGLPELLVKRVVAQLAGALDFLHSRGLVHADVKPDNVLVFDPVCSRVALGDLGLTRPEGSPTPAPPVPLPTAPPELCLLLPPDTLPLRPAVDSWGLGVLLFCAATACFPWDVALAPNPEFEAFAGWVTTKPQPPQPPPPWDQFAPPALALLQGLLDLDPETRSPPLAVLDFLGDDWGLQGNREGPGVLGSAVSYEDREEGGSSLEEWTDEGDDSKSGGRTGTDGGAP

[20] = target: Serine/threonine-protein kinase Nek4 (Homo sapiens) (UniProt P51957); experiment: Inhibition of T7 bacteriophage fused human NEK4 at 10 uM by KINOMEscan analysis relative to control; values are per cent of control
[21] = target: Myosin light chain kinase 2, skeletal/cardiac muscle (Homo sapiens) (UniProt Q9H1R3); experiment: Inhibition of T7 bacteriophage fused human MYLK2 at 10 uM by KINOMEscan analysis relative to control; values are per cent of control
Sequence of Myosin light chain kinase 2, skeletal/cardiac muscle (Homo sapiens) (Q9H1R3 whole entry, the tested form may be a part): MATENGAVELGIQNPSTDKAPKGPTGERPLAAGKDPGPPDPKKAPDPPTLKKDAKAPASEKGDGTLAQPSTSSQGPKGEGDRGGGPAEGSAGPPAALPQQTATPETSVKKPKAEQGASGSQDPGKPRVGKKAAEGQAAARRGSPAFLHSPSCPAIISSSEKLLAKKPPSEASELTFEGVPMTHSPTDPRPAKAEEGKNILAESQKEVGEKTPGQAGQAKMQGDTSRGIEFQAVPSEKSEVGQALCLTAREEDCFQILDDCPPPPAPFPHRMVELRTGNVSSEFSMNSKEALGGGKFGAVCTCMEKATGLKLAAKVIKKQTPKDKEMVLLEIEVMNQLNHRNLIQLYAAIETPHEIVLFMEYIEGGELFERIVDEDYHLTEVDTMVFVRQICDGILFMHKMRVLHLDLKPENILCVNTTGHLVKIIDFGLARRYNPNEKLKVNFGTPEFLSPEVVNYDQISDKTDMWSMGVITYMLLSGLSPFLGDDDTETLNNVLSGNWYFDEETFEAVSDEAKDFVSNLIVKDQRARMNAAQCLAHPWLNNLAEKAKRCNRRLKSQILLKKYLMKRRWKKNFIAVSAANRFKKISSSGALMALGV

[22] = target: Dual specificity tyrosine-phosphorylation-regulated kinase 1A (Homo sapiens) (UniProt Q13627); experiment: Inhibition of T7 bacteriophage fused human DYRK1A at 10 uM by KINOMEscan analysis relative to control; values are per cent of control
[23] = target: Mitogen-activated protein kinase kinase kinase kinase 3 (Homo sapiens) (UniProt Q8IVH8); experiment: Inhibition of T7 bacteriophage fused human MAP4K3 at 10 uM by KINOMEscan analysis relative to control; values are per cent of control
[24] = target: Serine/threonine-protein kinase DCLK3 (Homo sapiens) (UniProt Q9C098); experiment: Inhibition of T7 bacteriophage fused human DCAMKL3 at 10 uM by KINOMEscan analysis relative to control; values are per cent of control
Sequence of Serine/threonine-protein kinase DCLK3 (Homo sapiens) (Q9C098 whole entry, the tested form may be a part): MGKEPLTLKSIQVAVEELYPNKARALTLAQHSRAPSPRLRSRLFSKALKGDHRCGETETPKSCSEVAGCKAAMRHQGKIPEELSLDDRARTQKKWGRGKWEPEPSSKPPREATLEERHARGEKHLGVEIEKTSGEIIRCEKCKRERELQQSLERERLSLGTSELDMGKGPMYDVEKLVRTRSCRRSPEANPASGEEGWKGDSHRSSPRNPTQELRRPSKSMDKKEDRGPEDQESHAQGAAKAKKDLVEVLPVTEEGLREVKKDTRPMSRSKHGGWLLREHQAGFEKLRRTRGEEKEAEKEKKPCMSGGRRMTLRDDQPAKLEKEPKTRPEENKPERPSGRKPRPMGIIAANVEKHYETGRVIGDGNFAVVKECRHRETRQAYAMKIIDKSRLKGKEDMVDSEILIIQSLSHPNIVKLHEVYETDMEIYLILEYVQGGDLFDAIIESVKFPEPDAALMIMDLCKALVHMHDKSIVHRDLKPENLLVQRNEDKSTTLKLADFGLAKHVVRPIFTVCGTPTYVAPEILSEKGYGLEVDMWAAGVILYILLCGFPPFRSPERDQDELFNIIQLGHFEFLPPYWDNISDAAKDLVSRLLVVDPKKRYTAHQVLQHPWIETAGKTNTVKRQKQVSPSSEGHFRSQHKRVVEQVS

[25] = target: MAP kinase-activated protein kinase 5 (Homo sapiens) (UniProt Q8IW41); experiment: Inhibition of T7 bacteriophage fused human MAPKAPK5 at 10 uM by KINOMEscan analysis relative to control; values are per cent of control
[26] = tested on: Leucine-rich repeat serine/threonine-protein kinase 2 (Homo sapiens), Q5S007 [A2016T]; experiment: Inhibition of drug-resistant GFP-tagged LRRK2 A2016T mutant phosphorylation at Ser910 residue (unknown origin) transfected in HEK293 cells upto 3 uM incubated for 90 mins by immunoblot analysis; type: cell-based
Method in brief: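 HEK293 cells stably expressing GFP-LRRK2 variants, grown in DMEM with 10% FBS, 2 mM glutamine and penicillin/streptomycin. Compound added from DMSO stock (final DMSO ≤1%) at increasing concentrations for 90 min, DMSO control. Cells were PBS-washed and lysed in Triton X-100 lysis buffer. Lysates were run on 8% SDS-PAGE and immunoblotted with rabbit monoclonals against pSer910, pSer935 and total LRRK2.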

[27] = target: Serine/threonine-protein kinase A-Raf (Homo sapiens) (UniProt P10398); experiment: Inhibition of ARAF Lys2 labeling site in human HEL cell lysate at 10 uM by KiNativ profiling analysis relative to control; type: subcellular
[28] = target: Serine/threonine-protein kinase TAO2 (Homo sapiens) (UniProt Q9UL54); experiment: Inhibition of TAO2 Lys2 labeling site in human PC-3 cell lysate at 10 uM by KiNativ profiling analysis relative to control; type: subcellular

COc1cc(N2CCC(N3CCN(C)CC3)CC2)ccc1Nc1ncc2c(n1)N(C)c1ccccc1C(=O)N2C
inhibition [1]: 100% | inhibition [2]: 100% | inhibition [3]: 64% | inhibition [4]: 79% | inhibition [5]: 100% | inhibition [6]: 100% | inhibition [7]: 100% | inhibition [8]: 100% | inhibition [9]: 100% | inhibition [10]: 100% | inhibition [11]: 100% | inhibition [12]: 97% | inhibition [13]: 100% | inhibition [14]: 100% | inhibition [15]: 100% | inhibition [16]: 100% | inhibition [17]: 80% | inhibition [18]: 100% | inhibition [19]: 62% | residual activity [20]: 95% | residual activity [21]: 98% | residual activity [22]: 99% | residual activity [23]: 71% | residual activity [24]: 90% | residual activity [25]: 97%

CCOc1cc(C(=O)N2CCC(N3CCN(C)CC3)CC2)ccc1Nc1ncc2c(n1)N(C1CCCC1)c1ccccc1C(=O)N2C
inhibition [26]: inactive

COc1cc(C(=O)N2CCC(N3CCN(C)CC3)CC2)ccc1Nc1ncc2c(n1)N(C1CCCC1)c1ccccc1C(=O)N2C
inhibition [27]: -0.7% | inhibition [28]: 0.3%
